Measured values: ChEMBL document CHEMBL1212762, “In vivo activity of ceftobiprole in murine skin infections due to Staphylococcus aureus and Pseudomonas aeruginosa” (Antimicrob Agents Chemother, 2010)

How the values were obtained:
Pseudomonas aeruginosa [1] = assay: Antimicrobial activity against Pseudomonas aeruginosa OC 4354 infected in immunocompromized SKH1 mouse assessed as lesion volume at 6.2 mg/kg/day, sc measured after 48 hrs postinfection (reference value: 2195 mm3); format: functional; conditions: route subcutaneous
Pseudomonas aeruginosa [2] = assay: Antimicrobial activity against Pseudomonas aeruginosa OC 4354 infected in immunocompromized SKH1 mouse assessed as lesion volume at 25 mg/kg/day, sc measured after 48 hrs postinfection (reference value: 2195 mm3); format: functional; conditions: route subcutaneous
[3] = Tmax in immunocompromized SKH1 mouse plasma at 50 mg/kg, sc; format: ADME, organism-based; set-up: dose 50 mg/kg, route subcutaneous
Method in brief: (§1)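 Female SKH1 hairless mice, immunocompetent or cyclophosphamide-neutropenic, infected s.c. with MRSA OC 8525 or P. aeruginosa OC 4354 on the Cytodex beads (left flank), sterile beads on the right. Single dose 24 h later: s.c. at the nape, or linezolid 50 mg/kg oral. Plasma and skin (DMSO homogenate) sampled over time, HPLC with diode array.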

[4] = Half life in Staphylococcus aureus infected immunocompetent SKH1 mouse skin at 50 mg/kg, sc; format: ADME, organism-based, Zone of skin; set-up: dose 50 mg/kg, route subcutaneous; method in brief: as §1
Plasma = assay: fAUC (0-infinity) in immunocompetent SKH1 mouse plasma at 50 mg/kg, sc; format: ADME, organism-based; set-up: dose 50 mg/kg, route subcutaneous; conditions: in vivo; method in brief: as §1

Nc1nc(/C(=N/O)C(=O)N[C@@H]2C(=O)N3C(C(=O)O)=C(/C=C4\CCN([C@@H]5CCNC5)C4=O)CS[C@H]23)ns1 [CEFTOBIPROLE]
Activity (Pseudomonas aeruginosa [1]): 1028 mm3 | Activity (Pseudomonas aeruginosa [2]): 580 mm3 | Tmax [3]: 7.5 min | half-life [4]: 15 min | fAUC (Plasma): 2336 µg·min/mL
